Measured values as given in ChEMBL document CHEMBL1138470, “Discovery and characterization of the N-phenyl-N'-naphthylurea class of p38 kinase inhibitors” (Bioorg Med Chem Lett, 2009).
Blank lines part the entries; values can stand above or below the compound they belong to. Active and inactive are the calls of the source. No cut-off for these calls is given here.

Legend:
Blood = experiment: Inhibition of LPS-induced TNFalpha production in human whole blood; type: functional, tissue-based
In short: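 LPS-stimulated TNFα production in whole blood from human donors; IC50 reported as geometric mean of 4–12 donor experiments, SD typically ±50% of the value.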

THP-1 = experiment: Inhibition of LPS-induced TNFalpha production in human THP1 cells; type: functional, cell-based
In short: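 LPS-stimulated TNFα release from THP-1 cells; IC50 values are means of 2–4 experiments, SD for n > 2 typically ±50% of the value.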

[1] = biological target: T1, Mitogen-activated protein kinase 14 (Homo sapiens, UniProt Q16539)
[2] = biological target: Mitogen-activated protein kinase 8 (Homo sapiens) (UniProt P45983); experiment: Inhibition of […] at => 3 ug/mL
[3] = biological target: Rho-associated protein kinase 2 (Homo sapiens) (UniProt O75116); experiment: Inhibition of ROCK2 at => 3 ug/mL
Ephrin type-A receptor 3 = Ephrin type-A receptor 3 (Homo sapiens, UniProt P29320); experiment: Inhibition of HEK
[4] = Inhibition of PHK1 at => 3 ug/mL
[5] = biological target: Tyrosine-protein kinase TXK (Homo sapiens) (UniProt P42681); experiment: Inhibition of TXK at => 3 ug/mL
[6] = Inhibition of VEGFR
[7] = biological target: Insulin receptor (Homo sapiens) (UniProt P06213); experiment: Inhibition of IR at => 3 ug/mL
[8] = biological target: Tyrosine-protein kinase CSK (Homo sapiens) (UniProt P41240); experiment: Inhibition of CSK at 3 uM
[9] = biological target: Protein kinase C alpha type (Homo sapiens) (UniProt P17252); experiment: Inhibition of PKCalpha at => 3 ug/mL
Ephrin type-A receptor 2 = Ephrin type-A receptor 2 (Homo sapiens, UniProt P29317); experiment: Inhibition of ECK
[10] = biological target: MAP kinase-activated protein kinase 5 (Homo sapiens) (UniProt Q8IW41); experiment: Inhibition of PRAK at => 3 ug/mL
[11] = biological target: Tyrosine-protein kinase BTK (Homo sapiens) (UniProt Q06187); experiment: Inhibition of BTK at => 3 ug/mL
[12] = biological target: Mitogen-activated protein kinase kinase kinase 14 (Homo sapiens) (UniProt Q99558); experiment: Inhibition of NIK at => 3 ug/mL
Mus musculus = experiment: Inhibition of LPS-induced endotoxemia in mouse assessed as inhibition of TNFalpha production at 3 mg/kg, po; type: functional
In short: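 Mouse LPS-induced endotoxemia model; compound given orally at 3 mg/kg, and TNFα production is measured and expressed as percent inhibition.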

[13] = Inhibition of CK2 at => 3 ug/mL
[14] = Inhibition of pp60src
[15] = biological target: Serine/threonine-protein kinase Sgk1 (Homo sapiens) (UniProt O00141); experiment: Inhibition of SGK at => 3 ug/mL
[16] = biological target: Mitogen-activated protein kinase 9 (Homo sapiens, UniProt P45984); experiment: Inhibition of JNK2alpha2 by exchange curve binding kinetic analysis
[17] = biological target: Tyrosine-protein kinase JAK3 (Homo sapiens) (UniProt P52333); experiment: Inhibition of JAK3 at => 3 ug/mL
[18] = biological target: Ribosomal protein S6 kinase alpha-3 (Homo sapiens) (UniProt P51812); experiment: Inhibition of MAPKAPK1B at => […] ug/mL
[19] = biological target: Epidermal growth factor receptor (Homo sapiens, UniProt P00533); experiment: Inhibition of EGFR
[20] = biological target: Cyclin-dependent kinase 1 (Homo sapiens) (UniProt P06493); experiment: Inhibition of CDK1 at => 3 ug/mL
[21] = biological target: Casein kinase I isoform alpha (Homo sapiens) (UniProt P48729); experiment: Inhibition of CK1 at => 3 ug/mL
[22] = biological target: RAF proto-oncogene serine/threonine-protein kinase (Homo sapiens, UniProt P04049); experiment: Inhibition of craf
[23] = Inhibition of IKK at => 3 ug/mL
[24] = Inhibition of FGFR
[25] = Inhibition of PKA at => […] ug/mL
[26] = biological target: Tyrosine-protein kinase SYK (Homo sapiens) (UniProt P43405); experiment: Inhibition of SYK at => 3 ug/mL
[27] = biological target: Focal adhesion kinase 1 (Homo sapiens) (UniProt Q05397); experiment: Inhibition of PTK2 at => 3 ug/mL
[28] = biological target: 3-phosphoinositide-dependent protein kinase 1 (Homo sapiens) (UniProt O15530); experiment: Inhibition of PDK1 at => 3 ug/mL
[29] = biological target: Glycogen synthase kinase-3 beta (Homo sapiens) (UniProt P49841); experiment: Inhibition of GSK3-beta at => 3 ug/mL
[30] = biological target: Dual specificity tyrosine-phosphorylation-regulated kinase 1A (Homo sapiens) (UniProt Q13627); experiment: Inhibition of DYRK1A at => 3 ug/mL
[31] = biological target: Tyrosine-protein kinase Lck (Homo sapiens) (UniProt P06239); experiment: Inhibition of LCK at => 3 ug/mL
[32] = Inhibition of PI3K at => 3 ug/mL
[33] = biological target: Serine/threonine-protein kinase B-raf (Homo sapiens, UniProt P15056); experiment: Inhibition of bRaf
[34] = biological target: Ribosomal protein S6 kinase beta-1 (Homo sapiens) (UniProt P23443); experiment: Inhibition of S6K1 at => 3 ug/mL
[35] = biological target: Tyrosine-protein kinase ABL1 (Homo sapiens, UniProt P00519); experiment: Inhibition of Abl
[36] = biological target: MAP kinase-activated protein kinase 2 (Homo sapiens) (UniProt P49137); experiment: Inhibition of MAPKAPK2 at => […] ug/mL
[37] = biological target: Tyrosine-protein kinase Lyn (Homo sapiens, UniProt P07948); experiment: Inhibition of Lyn
[38] = biological target: RAC-alpha serine/threonine-protein kinase (Homo sapiens, UniProt P31749); experiment: Inhibition of PKBalpha/Akt1
[39] = biological target: Ribosomal protein S6 kinase alpha-3 (Homo sapiens) (UniProt P51812); experiment: Inhibition of RSK2 at => 3 ug/mL
[40] = biological target: Hepatocyte growth factor receptor (Homo sapiens) (UniProt P08581); experiment: Inhibition of HGFR at => 3 ug/mL
[41] = Inhibition of ERK at => 3 ug/mL
[42] = biological target: Insulin-like growth factor 1 receptor (Homo sapiens) (UniProt P08069); experiment: Inhibition of IGF1R at => 3 ug/mL
[43] = biological target: Dual specificity mitogen-activated protein kinase kinase 1 (Homo sapiens) (UniProt Q02750); experiment: Inhibition of MKK1 at => 3 ug/mL
[44] = biological target: T1, Mitogen-activated protein kinase 14; experiment: Binding affinity to p38alpha assessed as inhibition of ATF2 phosphorylation preincubated for 4 hrs
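Throughout, for Tm: thermal denaturation measurement of the p38alpha–inhibitor complex, reporting its melting point as a readout of binding.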

T1 sequence (Q16539 whole entry): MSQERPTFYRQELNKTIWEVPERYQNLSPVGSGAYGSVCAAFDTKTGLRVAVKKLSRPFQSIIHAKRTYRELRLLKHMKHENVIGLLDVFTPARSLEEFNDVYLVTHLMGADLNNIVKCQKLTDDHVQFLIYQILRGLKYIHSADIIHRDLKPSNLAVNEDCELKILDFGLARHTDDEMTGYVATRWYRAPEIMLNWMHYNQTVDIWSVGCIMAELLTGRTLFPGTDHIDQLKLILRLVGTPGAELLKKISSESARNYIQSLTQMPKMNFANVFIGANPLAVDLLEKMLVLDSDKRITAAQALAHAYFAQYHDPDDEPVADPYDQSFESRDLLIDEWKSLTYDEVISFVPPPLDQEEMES
Sequence of Ribosomal protein S6 kinase alpha-3 (Homo sapiens) (P51812 whole entry): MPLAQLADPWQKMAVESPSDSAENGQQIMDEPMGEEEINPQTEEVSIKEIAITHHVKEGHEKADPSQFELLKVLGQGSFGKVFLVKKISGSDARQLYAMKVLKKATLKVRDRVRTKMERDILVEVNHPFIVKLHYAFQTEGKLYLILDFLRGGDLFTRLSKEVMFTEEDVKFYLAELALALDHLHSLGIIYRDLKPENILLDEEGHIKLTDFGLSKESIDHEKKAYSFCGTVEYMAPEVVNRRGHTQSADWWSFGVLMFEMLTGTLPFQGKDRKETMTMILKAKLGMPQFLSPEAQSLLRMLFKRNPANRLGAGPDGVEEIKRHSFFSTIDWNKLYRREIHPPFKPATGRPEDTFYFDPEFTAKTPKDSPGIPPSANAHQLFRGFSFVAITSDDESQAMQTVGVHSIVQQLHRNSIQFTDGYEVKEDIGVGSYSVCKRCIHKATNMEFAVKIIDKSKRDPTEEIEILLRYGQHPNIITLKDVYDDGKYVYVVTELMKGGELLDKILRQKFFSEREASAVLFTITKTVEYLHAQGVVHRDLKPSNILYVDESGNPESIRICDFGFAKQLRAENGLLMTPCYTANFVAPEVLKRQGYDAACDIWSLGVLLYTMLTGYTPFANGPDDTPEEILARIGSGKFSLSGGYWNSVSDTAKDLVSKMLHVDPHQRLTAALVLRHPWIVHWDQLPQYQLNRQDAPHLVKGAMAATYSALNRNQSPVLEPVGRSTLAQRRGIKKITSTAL
Sequence of Tyrosine-protein kinase CSK (Homo sapiens) (P41240 2-450 limits assumed): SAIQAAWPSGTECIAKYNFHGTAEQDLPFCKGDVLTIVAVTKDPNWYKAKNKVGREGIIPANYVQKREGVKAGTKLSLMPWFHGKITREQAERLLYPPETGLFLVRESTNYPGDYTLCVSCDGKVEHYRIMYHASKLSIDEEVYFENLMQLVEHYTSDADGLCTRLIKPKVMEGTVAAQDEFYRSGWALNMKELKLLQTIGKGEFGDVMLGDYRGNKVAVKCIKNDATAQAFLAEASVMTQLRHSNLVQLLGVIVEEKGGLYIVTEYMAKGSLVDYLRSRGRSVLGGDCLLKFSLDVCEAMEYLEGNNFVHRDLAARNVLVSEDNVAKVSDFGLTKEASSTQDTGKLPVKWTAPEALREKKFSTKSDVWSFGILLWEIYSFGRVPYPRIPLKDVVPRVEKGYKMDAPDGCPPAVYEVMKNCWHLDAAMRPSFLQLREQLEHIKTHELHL
Sequence of Tyrosine-protein kinase TXK (Homo sapiens) (P42681 whole entry): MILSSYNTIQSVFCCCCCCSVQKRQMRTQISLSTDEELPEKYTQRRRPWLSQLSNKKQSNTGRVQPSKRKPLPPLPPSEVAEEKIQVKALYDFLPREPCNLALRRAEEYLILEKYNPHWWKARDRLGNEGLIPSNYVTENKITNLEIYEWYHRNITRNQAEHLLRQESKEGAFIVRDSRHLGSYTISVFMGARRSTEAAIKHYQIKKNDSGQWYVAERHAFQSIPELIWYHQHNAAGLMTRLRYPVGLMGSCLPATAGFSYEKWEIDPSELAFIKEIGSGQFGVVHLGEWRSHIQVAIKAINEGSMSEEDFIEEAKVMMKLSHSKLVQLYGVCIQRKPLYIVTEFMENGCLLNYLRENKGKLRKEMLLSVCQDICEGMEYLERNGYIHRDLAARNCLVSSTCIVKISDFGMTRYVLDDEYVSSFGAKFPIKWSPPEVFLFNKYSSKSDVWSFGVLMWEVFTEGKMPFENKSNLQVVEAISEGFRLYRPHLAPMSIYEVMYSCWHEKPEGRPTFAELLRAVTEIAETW
Sequence of Dual specificity mitogen-activated protein kinase kinase 1 (Homo sapiens) (Q02750 whole entry): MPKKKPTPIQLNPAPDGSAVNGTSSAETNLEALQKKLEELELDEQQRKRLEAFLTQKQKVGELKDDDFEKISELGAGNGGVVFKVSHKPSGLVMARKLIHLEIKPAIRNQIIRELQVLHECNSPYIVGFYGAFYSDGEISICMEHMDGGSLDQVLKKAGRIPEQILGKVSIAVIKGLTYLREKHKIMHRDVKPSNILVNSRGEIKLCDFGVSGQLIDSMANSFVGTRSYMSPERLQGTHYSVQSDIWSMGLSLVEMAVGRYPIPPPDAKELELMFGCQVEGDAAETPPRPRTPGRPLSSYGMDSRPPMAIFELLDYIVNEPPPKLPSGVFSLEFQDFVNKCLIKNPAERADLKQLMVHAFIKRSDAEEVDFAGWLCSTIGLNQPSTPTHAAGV
Sequence of Cyclin-dependent kinase 1 (Homo sapiens) (P06493 whole entry, looked up, canonical isoform): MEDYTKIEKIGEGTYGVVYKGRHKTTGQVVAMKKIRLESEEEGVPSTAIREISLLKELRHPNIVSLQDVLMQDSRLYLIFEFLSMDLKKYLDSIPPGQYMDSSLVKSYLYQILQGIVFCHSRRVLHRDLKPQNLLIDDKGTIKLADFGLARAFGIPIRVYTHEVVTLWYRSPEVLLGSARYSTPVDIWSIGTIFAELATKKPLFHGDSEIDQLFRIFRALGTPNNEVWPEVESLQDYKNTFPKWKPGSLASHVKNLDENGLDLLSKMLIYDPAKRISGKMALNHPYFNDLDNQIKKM
Sequence of Tyrosine-protein kinase ABL1 (P00519 whole entry): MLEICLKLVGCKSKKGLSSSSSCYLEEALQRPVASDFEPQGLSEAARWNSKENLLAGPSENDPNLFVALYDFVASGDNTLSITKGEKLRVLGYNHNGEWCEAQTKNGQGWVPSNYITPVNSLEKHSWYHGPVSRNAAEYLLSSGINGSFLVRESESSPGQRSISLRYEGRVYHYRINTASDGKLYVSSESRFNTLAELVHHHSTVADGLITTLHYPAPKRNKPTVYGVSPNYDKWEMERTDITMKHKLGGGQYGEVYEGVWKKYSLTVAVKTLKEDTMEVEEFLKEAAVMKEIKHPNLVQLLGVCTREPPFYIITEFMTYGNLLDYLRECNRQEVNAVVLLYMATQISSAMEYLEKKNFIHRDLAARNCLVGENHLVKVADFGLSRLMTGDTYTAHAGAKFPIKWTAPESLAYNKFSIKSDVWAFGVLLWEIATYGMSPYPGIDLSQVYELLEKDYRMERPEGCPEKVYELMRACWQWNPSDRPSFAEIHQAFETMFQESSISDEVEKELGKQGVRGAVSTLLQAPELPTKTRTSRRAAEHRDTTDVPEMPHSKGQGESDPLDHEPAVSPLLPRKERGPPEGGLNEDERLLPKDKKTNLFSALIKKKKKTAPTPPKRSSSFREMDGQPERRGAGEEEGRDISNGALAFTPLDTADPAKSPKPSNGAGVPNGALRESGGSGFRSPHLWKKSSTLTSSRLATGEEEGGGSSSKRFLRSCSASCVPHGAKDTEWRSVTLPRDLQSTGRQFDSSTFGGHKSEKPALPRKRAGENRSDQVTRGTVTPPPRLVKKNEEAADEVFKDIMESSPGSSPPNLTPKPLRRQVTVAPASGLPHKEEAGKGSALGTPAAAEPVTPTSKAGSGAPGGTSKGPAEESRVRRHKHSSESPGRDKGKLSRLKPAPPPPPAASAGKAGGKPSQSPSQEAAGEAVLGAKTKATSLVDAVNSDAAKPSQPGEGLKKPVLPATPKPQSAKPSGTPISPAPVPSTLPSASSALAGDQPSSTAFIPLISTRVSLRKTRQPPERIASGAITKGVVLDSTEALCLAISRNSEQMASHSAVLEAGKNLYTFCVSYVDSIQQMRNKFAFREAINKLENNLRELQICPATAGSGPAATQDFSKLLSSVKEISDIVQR
Sequence of MAP kinase-activated protein kinase 2 (Homo sapiens) (P49137 whole entry, looked up): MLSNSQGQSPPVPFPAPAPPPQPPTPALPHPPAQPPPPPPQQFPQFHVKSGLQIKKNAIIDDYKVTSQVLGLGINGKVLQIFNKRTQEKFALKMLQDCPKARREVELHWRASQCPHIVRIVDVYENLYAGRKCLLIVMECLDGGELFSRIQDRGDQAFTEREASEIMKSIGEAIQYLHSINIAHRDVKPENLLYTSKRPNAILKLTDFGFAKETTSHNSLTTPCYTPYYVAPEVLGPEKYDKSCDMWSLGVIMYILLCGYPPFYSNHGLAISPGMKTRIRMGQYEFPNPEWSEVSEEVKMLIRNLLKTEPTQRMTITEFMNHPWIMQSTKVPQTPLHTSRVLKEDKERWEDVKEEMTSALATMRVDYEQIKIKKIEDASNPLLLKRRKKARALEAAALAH
Sequence of RAC-alpha serine/threonine-protein kinase (P31749 whole entry): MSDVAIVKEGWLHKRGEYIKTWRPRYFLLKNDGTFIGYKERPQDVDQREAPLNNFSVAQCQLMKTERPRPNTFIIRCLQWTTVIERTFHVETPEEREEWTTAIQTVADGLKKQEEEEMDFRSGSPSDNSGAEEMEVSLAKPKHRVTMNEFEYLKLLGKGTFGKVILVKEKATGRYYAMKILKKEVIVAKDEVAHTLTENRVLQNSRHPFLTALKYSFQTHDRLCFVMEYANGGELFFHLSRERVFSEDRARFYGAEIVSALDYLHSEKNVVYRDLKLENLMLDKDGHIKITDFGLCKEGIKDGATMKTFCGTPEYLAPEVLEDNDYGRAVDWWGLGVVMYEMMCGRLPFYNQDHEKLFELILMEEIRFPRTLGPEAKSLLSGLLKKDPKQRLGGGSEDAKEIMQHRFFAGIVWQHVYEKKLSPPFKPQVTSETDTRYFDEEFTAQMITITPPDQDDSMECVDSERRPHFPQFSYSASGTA

Compound: Cn1nc(C(C)(C)C)cc1NC(=O)Nc1ccc(OCCN2CCOCC2)c2ccccc12
IC50 (Blood): 10000 nM
IC50 (THP-1): 140 nM
Tm [1]: 54.5 °C

Compound: Cc1ncc(-c2ccc(C(C)(C)C)cc2NC(=O)Nc2ccc(-c3ccc(CN4CCOCC4)nc3)c3ccccc23)cn1
IC50 (Blood): 350 nM
IC50 (THP-1): 29 nM
Tm [1]: 56.6 °C

Compound: COc1c(NC(N)=O)cc(C(C)(C)C)cc1NC(=O)Nc1ccc(-c2ccc(CN3CCOCC3)nc2)c2ccccc12
IC50 (Blood): 110 nM
IC50 (THP-1): 12 nM
Tm [1]: 56.7 °C

Compound: Cc1ccc(C(C)C)cc1NC(=O)Nc1ccc(-c2ccc(CN3CCOCC3)nc2)c2ccccc12
IC50 (THP-1): 76 nM
Tm [1]: 52.3 °C

Compound: COc1c(NC(=O)Nc2ccc(-c3ccc(CN4CCOCC4)nc3)c3ccccc23)cc(C(C)(C)C)cc1C(=O)N(C)C
IC50 (Blood): 97 nM
IC50 (THP-1): 12 nM
Tm [1]: 56.2 °C

Compound: COc1c(N)cc(C(C)(C)C)cc1NC(=O)Nc1ccc(-c2ccc(CN3CCOCC3)nc2)c2ccccc12
IC50 (Blood): 22 nM
IC50 (THP-1): 5 nM
Tm [1]: 61.5 °C

Compound: CCC(=O)Nc1cc(C(C)(C)C)cc(NC(=O)Nc2ccc(-c3ccc(CN4CCOCC4)nc3)c3ccccc23)c1OC
IC50 (Blood): 71 nM
IC50 (THP-1): 5.1 nM
Tm [1]: 58.7 °C

Compound: COc1c(NC(=O)Nc2ccc(-c3ccc(CN4CCOCC4)nc3)c3ccccc23)cc(C(C)(C)C)cc1N(C)C(C)=O
IC50 (Blood): 120 nM
IC50 (THP-1): 15 nM
Tm [1]: 64.9 °C

Further lines, with some results ahead:

Activity [2]: inactive
Activity [3]: inactive
IC50 (Ephrin type-A receptor 3): 3200 nM
Activity [4]: inactive
Activity [5]: inactive
IC50 (Blood): 46 nM
IC50 [6]: 3000 nM
Activity [7]: inactive
inhibition [8]: 62%
Activity [9]: inactive
IC50 (Ephrin type-A receptor 2): 5200 nM
IC50 (THP-1): 10 nM
Activity [10]: inactive
Activity [11]: inactive
Activity [12]: inactive
Activity [13]: inactive
IC50 [14]: 8200 nM
Activity [15]: inactive
IC50 [16]: 3 nM
Activity [17]: inactive
Activity [18]: inactive
IC50 [19]: 5400 nM
Activity [20]: inactive
Activity [21]: inactive
IC50 [22]: 880 nM
Activity [23]: inactive
IC50 [24]: 7700 nM
Activity [25]: inactive
Activity [26]: inactive
Activity [27]: inactive
Activity [28]: inactive
Activity [29]: inactive
Activity [30]: inactive
Activity [31]: inactive
Activity [32]: inactive
IC50 [33]: 7200 nM
Activity [34]: inactive
IC50 [35]: 480 nM
Activity [36]: inactive
IC50 [37]: 2400 nM
IC50 [38]: 6400 nM
Activity [39]: inactive
Activity [40]: inactive
Activity [41]: inactive
Activity [42]: inactive
Tm [1]: 63.3 °C
Activity [43]: inactive
Compound: COc1c(NC(=O)Nc2ccc(-c3ccc(CN4CCOCC4)nc3)c3ccccc23)cc(C(C)(C)C)cc1NS(C)(=O)=O
inhibition in vivo at 3 mg/kg (Mus musculus): 57%

IC50 [44]: > 10000 nM
Tm [1]: 46.2 °C
Compound: COc1ccc(C(C)(C)C)cc1NC(=O)c1cc2ccccc2o1

IC50 [44]: > 10000 nM
Tm [1]: 46.9 °C
Compound: COc1ccc(C(C)(C)C)cc1NC(=O)c1cc2ccccc2s1

IC50 (Blood): 35 nM
IC50 (THP-1): 9 nM
Tm [1]: 63.6 °C
Compound: COc1c(NC(C)=O)cc(C(C)(C)C)cc1NC(=O)Nc1ccc(-c2ccc(CN3CCOCC3)nc2)c2ccccc12

IC50 [44]: 4100 nM
Tm [1]: 48.8 °C
Compound: COc1c(NC(=O)c2cc3ccccc3o2)cc(C(C)(C)C)cc1NS(C)(=O)=O
